For nine molecules, IC50, logP and Activity results are on record in ChEMBL document CHEMBL1177854, “Synthesis of bile acid derivatives and in vitro cytotoxic activity with pro-apoptotic process on multiple myeloma (KMS-11), glioblastoma multiforme (GBM), and colonic carcinoma (HCT-116) human cell lines” (Eur J Med Chem, 2010).

The subject of data set [1] is HCT-116. Put plainly: Cytotoxicity against human HCT116 cells after 24 hrs by neutral red uptake assay. Type of data set: functional, cell-based. The settings on record: HCT-116, 24 h. The method in brief: (§1)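 GBM-12 (brain tumour line), KMS-11 myeloma or HCT-116 colon carcinoma cells exposed to compound for 24 h; viability read by neutral red uptake. IC50 taken from dose-response curves; mean of three experiments ± standard error.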

The nature of data set [2]: Cytotoxicity against human KMS11 cells after 24 hrs by neutral red uptake assay. Type of data set: functional, cell-based. The settings on record: KMS-11, 24 h. The method in brief:
as §1

Data set [3] in a line: Lipophilicity, log P of the compound. Type of data set: physicochemical. The settings on record: octanol/water. The method, boiled down:
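Log P calculated in silico with the ALogP program; not measured experimentally.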

The subject of data set [4] is GBM. Kind of data set: Cytotoxicity against human GBM cells after 24 hrs by neutral red uptake assay. In kind it is functional, cell-based. The method, boiled down:
as §1

Data set [5] deals with KMS-11. Kind of data set: Induction of apoptosis in human KMS11 cells assessed as apoptotic nuclei at 10 uM after 24 hrs by microscopy relative to control. Type of data set: functional.
Data set [6] has as its system KMS-11. Kind of data set: Induction of apoptosis in human KMS11 cells assessed as DNA fragmentation after 48 hrs. Type of data set: functional, cell-based. The method, boiled down: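 KMS-11 cultures treated for 48 h; culture supernatants run on agarose gel electrophoresis against a 100 bp DNA ladder to detect DNA fragmentation.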
Data set [7] has as its system KMS-11. Put plainly: Induction of apoptosis in human KMS11 cells assessed as dead cells at 20 uM after 24 hrs using annexin V stain by FACSCalibur flow cytometry. In kind it is functional. The method in brief: (§2)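 Cells were exposed to compound for 24 h alongside untreated control cultures. They were then labelled with FITC-conjugated annexin V to mark early apoptosis. The percentage of apoptotic cells was read by flow cytometry.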

Data set [8] relates to GBM. Kind of data set: Induction of apoptosis in human GBM cells assessed as dead cells at 20 uM after 24 hrs using annexin V stain by FACSCalibur flow cytometry. Type of data set: functional. On the technique in general: Flow cytometry measures light scatter and fluorescence of single cells or particles in a stream.
Data set [9] deals with HCT-116. Kind of data set: Induction of apoptosis in human HCT116 cells assessed as dead cells at 20 uM after 24 hrs using annexin V stain by FACSCalibur flow cytometry. In kind it is functional. The method in brief:
as §2

Data set [10] has as its system KMS-11. Kind of data set: Induction of apoptosis in human KMS11 cells assessed as apoptotic nuclei at 20 uM after 24 hrs by microscopy relative to control. In kind it is functional.
The subject of data set [11] is KMS-11. Put plainly: Induction of apoptosis in human KMS11 cells assessed as apoptotic nuclei at 40 uM after 24 hrs by microscopy relative to control. Type of data set: functional.

Activity calls are given as the source filed them. The rule behind the calls is not given here.

Turning to `C[C@H](CCC(=O)NN1CCN(C)CC1)[C@H]1CC[C@H]2[C@@H]3[C@H](O)C[C@@H]4C[C@H](O)CC[C@]4(C)[C@H]3C[C@H](O)[C@]12C`, the IC50 in [1], in data set [2] and in data set [4] was above 50 µM each time. Moreover, the lipophilicity (logP) in data set [3] (read-out: logP) is 2.16.
On to `C[C@H](CCC(=O)NN1CCN(C)CC1)[C@H]1CC[C@H]2[C@@H]3[C@@H](O)C[C@@H]4C[C@H](O)CC[C@]4(C)[C@H]3CC[C@]12C`, for which the IC50 in data set [1], in data set [2] and in data set [4] was above 50 µM in each case. In addition, in [3] (read-out: logP), the logP turned out to be 3.26.
With `C[C@H](CCC(=O)NN1CCN(C)CC1)[C@H]1CC[C@H]2[C@@H]3[C@H](O)C[C@@H]4C[C@H](O)CC[C@]4(C)[C@H]3CC[C@]12C`, the values for the concentration for half-maximal inhibition (IC50) in data set [1], in data set [2] and in data set [4] were above 50 µM, at least 50 µM and at least 50 µM, respectively. Besides, the logP in [3] (read-out: logP) is 3.26.
As to `C[C@H](CCC(=O)O)[C@H]1CC[C@H]2[C@@H]3[C@@H](O)C[C@@H]4C[C@H](O)CC[C@]4(C)[C@H]3CC[C@]12C` [URSODIOL], the IC50 in data set [1], in data set [2] and in data set [4] was above 50 µM each time. The logP in data set [3] turned out to be 4.014.
With `C[C@H](CCC(=O)N1CCN(C/C=C/c2ccccc2)CC1)[C@H]1CC[C@H]2[C@@H]3[C@H](O)C[C@@H]4C[C@H](O)CC[C@]4(C)[C@H]3C[C@H](O)[C@]12C`, the IC50 in data set [1], in data set [2] and in [4] was above 50 µM throughout. For the same molecule, in data set [3] (read-out: logP), the logP came out at 4.71.
As to `C[C@H](CCC(=O)O)[C@H]1CC[C@H]2[C@@H]3[C@H](O)C[C@@H]4C[C@H](O)CC[C@]4(C)[C@H]3C[C@H](O)[C@]12C` [CHOLIC ACID], the IC50 in data set [1], in data set [2] and in data set [4] was above 50 µM each time. In data set [3], this molecule showed a logP of 2.912.
As for `C[C@H](CCC(=O)N1CCN(C/C=C/c2ccccc2)CC1)[C@H]1CC[C@H]2[C@@H]3[C@H](O)C[C@@H]4C[C@H](O)CC[C@]4(C)[C@H]3CC[C@]12C`, the values for the IC50 in [1], in [2] and in data set [4] were 18.5 µM, 8.5 µM and 16.5 µM, respectively. For the same molecule, the logP in data set [3] (read-out: logP) turned out to be 5.81.
Regarding `C[C@H](CCC(=O)O)[C@H]1CC[C@H]2[C@@H]3[C@H](O)C[C@@H]4C[C@H](O)CC[C@]4(C)[C@H]3CC[C@]12C` [CHENODIOL], the 50% inhibitory concentration (IC50) in data set [1], in data set [2] and in data set [4] was above 50 µM throughout. The molecule also returned a logP in data set [3] of 4.014.
As to `C[C@H](CCC(=O)N1CCN(C/C=C/c2ccccc2)CC1)[C@H]1CC[C@H]2[C@@H]3[C@@H](O)C[C@@H]4C[C@H](O)CC[C@]4(C)[C@H]3CC[C@]12C`, the Activity in data set [5] is recorded as 84%; in [7], 96%; in [8], 78%; in data set [9], 45%; in data set [10], 59%; in data set [11], 35%. The outcome in data set [6] was Active. In addition, the figures for the IC50 in [1], in data set [2] and in data set [4] were 31.4 µM, 28.1 µM and 24.7 µM, respectively. Besides, the logP in [3] (read-out: logP) was found to be 5.81.

As a reminder, the IC50 is the concentration needed to halve the response being measured. As usually defined, the logP is a log measure of how a compound divides between an organic and an aqueous phase.
